Tested on: MS2 coat protein
Assay: apparent Kd, MS2 coat protein; higher = weaker binding; RNA-MaP array; tryptophan 2.4 mM where present
Procedure, shortened: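 In 100 mM Tris-HCl pH 7.5, 80 mM KCl, 4 mM MgCl2, BSA, DTT, yeast tRNA and Tween-20, SNAP-549-labelled MS2 coat protein was titrated from 0.7 or 1.5 nM, doubling to 3 µM, over designs transcribed by stalled E. coli RNA polymerase on Illumina sequencing-chip clusters. This was done first without ligand, then with ligand held constant. After green signal was normalised to red-channel RNA signal and control-cluster median Fmax, the apparent Kd was taken as the median of filtered per-cluster binding-curve fits.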

[1] = designed as: ON switch for tryptophan, no ligand
[2] = ligand present: tryptophan, designed as: ON switch for tryptophan
[3] = designed as: OFF switch for tryptophan, no ligand
[4] = ligand present: tryptophan, designed as: OFF switch for tryptophan

Sequence | apparent Kd [1] | apparent Kd [2] | apparent Kd [3] | apparent Kd [4]
AUGGACGACGAUCUGGGAAAACCAGAUCGACGAGGACCGGUACGGCCGCCACUCGUGUUUAUUUAACAUGAGGAUCACCCAUGUA | 45.9 nM | 17.6 nM |  | 
GCAUCCUAGUCGGCCGCCACUACAACAUGAGGAUCACCCAUGUGUGGGAGAUCCGUCCUACGAAGUAGGACCGGGACUAGGAUGC | 272 nM | 444 nM |  | 
GGUUACUCUACGGCCGCCACUGUUAAAUAAUAAACCUGUACAUAAACAUGAGGAUCACCCAUGUACAGGACCGGGUAGUGUAACC | 32.1 nM | 16.1 nM |  | 
CUACAUUUGUAGAAACCGGUCAACAAUAAUCGAGGACCGGUACGGCCGCCACUCGAUGUGAAAUCACAUGAGGAUCACCCAUGUA | 18 nM | 18.1 nM |  | 
GGCGCUGCGUCGGCCGCCACUAGUGGGUAAUGGGUGUACAUGAGGAUCACCCAUGUAUUUUGGCCUAGGACCGGGACGUGGCGCC |  |  | 453 nM | 503 nM
AUUAAGGAUAUGUAGACGGCGGAGAAGAGACGAGGACCGGUACGGCCGCCACUCGUGUUAGUUAACAUGAGGAUCACCCAUGUAA | 49.7 nM | 22 nM |  | 
CAUCCUAGUACAUGAGGAUCACCCAUGUAUCGAGGACCGGUACGGCCGCCACUCGAAUGGCGGAUCGUUAAUCCUCUAGGAUGGA |  |  | 10 nM | 13.5 nM
AUAACGAGUGGUGGAUAAUCCUCAUGUAAACGAGGACCGGUACGGCCGCCACUCGAUAACAUGAGGAUCACCCAUGUAAUAAUAA |  |  | 13.2 nM | 10.3 nM
AGAGCAUUGACGGCCGCCACUCAUGUCACAUGAGGAUCACCCAUGUGAUGGGUGAUAGCCCGGUCGAGGACCGGGUCAAUGCUCA | 17.2 nM | 18 nM |  | 
GGAUAGGACACGGCCGCCACUGCGCUAGGAUACUAGAACAUUUCCUCACAUGAGGAUCACCCAUGUAGGACCGGGUGUCCUAUCG |  |  | 49.6 nM | 152 nM
GAUAUAUAGGCGGCCGCCACUGAUUUUCAUAUAUAUAUAACAUGAGGAUCACCCAUGUAGAUAUACAGGACCGGGCCUAUAUAUU | 14.5 nM | 13.4 nM |  | 
UCUGCCGCGGCUCCGAUCCUCCUGUAGUUCCGAGGACCGGUACGGCCGCCACUCGUAGCACAUGAGGAUCACCCAUGUCUUGCGG |  |  | 9.45 nM | 11.2 nM
CUAUAAGUACCGGUCCUCAGAUCCUCAUGACGAGGACCGGUACGGCCGCCACUCGAAACAUGAGGAUCACCCAUGUAAUAAUAAU |  |  | 18.3 nM | 18.6 nM
UGUAUUGGAAACAGUACUAGUGAUCCGGUCCGAGGACCGGUACGGCCGCCACUCGAAAUUAAUAAACAUGAGGAUCACCCAUGUA |  |  | 14.8 nM | 34.2 nM
AAUGUAUUCCACAUGAGGAUCACCCAUGUGCGAGGACCGGUACGGCCGCCACUCGGUGUUGGGAUCUGUUCUGAAUACAUUAAUG |  |  | 29 nM | 114 nM
GAUCGAAAUAACGUCUAGGAAAACUAGACGCGAGGACCGGUACGGCCGCCACUCGGGUGGCACAUGAGGAUCACCCAUGUAGAUC |  |  | 78.7 nM | 105 nM
AUUCAUGGAAACAUGACAUAGGGAUCCGGUCGAGGACCGGUACGGCCGCCACUCGUUUGGAGGCACAUGAGGAUCACCCAUGUUA | 82 nM | 67.5 nM |  | 
UUAUAAGUACCGGUCCUCAGAUCCUCAUGACGAGGACCGGUACGGCCGCCACUCGAAACAUGAGGAUCACCCAUGUAAUAAUACU |  |  | 26.4 nM | 20.2 nM
UAAUCCGGUCCUCGAUAGGUGAUCCUCUAACGAGGACCGGUACGGCCGCCACUCGAUAACAUGAGGAUCACCCAUGUAAUAAUAA |  |  | 44 nM | 33.8 nM
AUUGUGAAGUCGGCCGCCACUGCAUAGUUUAACCUCUUUUAACAUGAGGAUCACCCAUGUAAUGACAGGACCGGGACAAUAGUAA | 51.5 nM | 59.9 nM |  | 
AAUAAUAAGGCGGCCGCCACUACACAUGAGGAUCACCCAUGUCUCGCGGGCUUGCGUUGGGAUUGUAGGACCGGGCCAAUAAUAA |  |  | 26.7 nM | 20.3 nM
AUACAUGAGGAUCACCCAUGUGAUGGCCGGCGAGGACCGGUACGGCCGCCACUCGUGAUCCGUCCUGAGAGCAAAGCCCUCAGCA | 124 nM | 171 nM |  | 
UUCUACGACGAUCUGGGAAAACCAGAUCGACGAGGACCGGUACGGCCGCCACUCGUGUUUCUUUAACAUGAGGAUCACCCAUGUA | 20.5 nM | 14.5 nM |  | 
UCGUUUUAGUCGGCCGCCACUGUGAGCAUGGUUAACAUGAGGAUCACCCAUGUCCCGUACUAUAACAGGACCGGGACGUAGUUGC | 93 nM | 22.8 nM |  | 
CCUCAUGAACAUGAGGAUCACCCAUGUACACGAGGACCGGUACGGCCGCCACUCGAAUAAGCUAAAUAUAAAUAAUAAUAAUAGC |  |  | 16.9 nM | 37.6 nM
GGCCAUGGAAACAUGGCGGCGGCGUAUGCGCGAGGACCGGUACGGCCGCCACUCGGGCGACAUGAGGAUCACCCAUGUUCCUCAU |  |  | 182 nM | 478 nM
CUAAAUAUAUCGGCCGCCACUUACUCAUGAGGUAACAACAUGAGGAUCACCCAUGUUUGAGGAUCAAGGACCGGGAUAUAUUUAG | 27.8 nM | 19 nM |  | 
CAAAAUAUAACGGCCGCCACUUACUCAUGAGGUAACAACAUGAGGAUCACCCAUGUUUGAGGAUCAAGGACCGGGUUAUAUUUUG | 30.7 nM | 17 nM |  | 
